The source of these data is ChEMBL document CHEMBL5370545 (Eur J Med Chem, 2023).

A short description of series [1]: Cytotoxicity against human cells expressing heterozygous BRAF V600E mutant assessed as cell growth measured after 7 days of treatment by crystal violet assay. The conditions noted are these: 168 h.
In series [2] the test system is C32. Nature of the series: Cytotoxicity against human C32 cells expressing heterozygous BRAF V600E mutant assessed as cell growth measured after 7 days of treatment by crystal violet assay. Type of series: functional, cell-based. The conditions noted are these: C32, 168 h. The gist of the method:
(§1)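 Cells seeded in 12-well plates: 8505C at 3 × 10^3, C32 at 10^4, HT29 at 5 × 10^3. Treated 24 h later with a dose series or DMSO vehicle for 7 days. Fixed in 4% PFA and stained with 0.1% crystal violet in 20% methanol. Destained with 10% acetic acid and read at 590 nm. Normalised to vehicle; mean ± SEM of three independent experiments.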

Series [3] has as its system 8505C. The experiment in a line: Cytotoxicity against human 8505C cells expressing homozygous BRAF V600E mutant assessed as cell growth measured after 7 days of treatment by crystal violet assay. Type of series: functional, cell-based. The conditions noted are these: 168 h. In a few lines:
as §1

For series [4], the system named is HT-29. Nature of the series: Cytotoxicity against human HT-29 cells expressing heterozygous BRAF V600E mutant assessed as cell growth measured after 7 days of treatment by crystal violet assay. The class given is functional, cell-based. The conditions noted are these: HT-29, 168 h. In a few lines: as §1
In series [5] the target is Serine/threonine-protein kinase B-raf (Homo sapiens, UniProt P15056, V600E). The experiment in a line: biochemical.
Series [6] is described as follows: Stability of compound in foetal bovine serum at 100 uM measured for 2 to 48 hrs by reverse phase HPLC chromatographic analysis. The class given is ADME, cell-free, Bos taurus. The conditions noted are these: cattle, time 2-48 hrs. The gist of the method: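 Held at 100 µM in foetal bovine serum at 37 °C for up to 48 h (2–48 h). Each aliquot diluted 1:10 in pH 7.4 culture medium before RP-HPLC with a 35 min 0.1% TFA water/acetonitrile gradient. Chromatographic profile monitored.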

Series [7] is described as follows: Drug uptake in human Hela cells assessed as fluorescent signal at 0.5 uM measured after 48 hrs by fluorescence microscopy. The class given is ADME, cell-based. The gist of the method:
(§2)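 A375 and HeLa cells seeded at 3 × 10^4 and treated 24 h later with 0.5 µM compound or DMSO vehicle for 48 h. Washed with PBS, fixed in 4% formaldehyde for 10 min at room temperature, and stained with DAPI and phalloidin. Cy5 signal imaged by inverted fluorescence microscopy.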

The nature of series [8]: Drug uptake in human A-375 cells harboring BRAF V600E mutant assessed as fluorescent signal at cytoplasm at 0.5 uM measured after 48 hrs by fluorescence microscopy. The class given is ADME, cell-based. The conditions noted are these: a-375, 48 h. In a few lines:
as §2

The nature of series [9]: Chemical stability of compound in cell culture medium at 100 uM at acidic pH measured for 2 to 48 hrs by reverse phase HPLC chromatographic analysis. Type of series: physicochemical. The conditions noted are these: time 2-48 hrs. In a few lines:
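Incubated at 100 µM, 37 °C, in phenol red-free DMEM High Glucose at pH 5, 7.4 or 8 for up to 48 h (2–48 h). Aliquots taken at each time point and analysed by RP-HPLC with a 35 min 0.1% TFA water/acetonitrile gradient. Chromatographic profile and 640/330 nm peak-area ratio followed.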

Series [10] relates to Serine/threonine-protein kinase B-raf (Homo sapiens), P15056 [V600E]. The experiment in a line: Displacement of Vemurafenib from BRAF V600E mutant in human WM278 cells assessed as increase in cyno-fluorescence measured after 90 mins by flow cytometry based displacement assay. Type of series: cell-based. In a few lines:
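Without washing, the Cy5 probe was added at 0, 0.05, 0.2, 1 and 2 µM for 90 min more. Cells were washed three times with medium (15 min each), imaged live, detached, and cell-associated Cy5 fluorescence was quantified by flow cytometry.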
A general note: In flow cytometry, cells or beads pass a laser one at a time.

Chain of Serine/threonine-protein kinase B-raf (Homo sapiens), P15056 [V600E] (P15056 whole entry V600E): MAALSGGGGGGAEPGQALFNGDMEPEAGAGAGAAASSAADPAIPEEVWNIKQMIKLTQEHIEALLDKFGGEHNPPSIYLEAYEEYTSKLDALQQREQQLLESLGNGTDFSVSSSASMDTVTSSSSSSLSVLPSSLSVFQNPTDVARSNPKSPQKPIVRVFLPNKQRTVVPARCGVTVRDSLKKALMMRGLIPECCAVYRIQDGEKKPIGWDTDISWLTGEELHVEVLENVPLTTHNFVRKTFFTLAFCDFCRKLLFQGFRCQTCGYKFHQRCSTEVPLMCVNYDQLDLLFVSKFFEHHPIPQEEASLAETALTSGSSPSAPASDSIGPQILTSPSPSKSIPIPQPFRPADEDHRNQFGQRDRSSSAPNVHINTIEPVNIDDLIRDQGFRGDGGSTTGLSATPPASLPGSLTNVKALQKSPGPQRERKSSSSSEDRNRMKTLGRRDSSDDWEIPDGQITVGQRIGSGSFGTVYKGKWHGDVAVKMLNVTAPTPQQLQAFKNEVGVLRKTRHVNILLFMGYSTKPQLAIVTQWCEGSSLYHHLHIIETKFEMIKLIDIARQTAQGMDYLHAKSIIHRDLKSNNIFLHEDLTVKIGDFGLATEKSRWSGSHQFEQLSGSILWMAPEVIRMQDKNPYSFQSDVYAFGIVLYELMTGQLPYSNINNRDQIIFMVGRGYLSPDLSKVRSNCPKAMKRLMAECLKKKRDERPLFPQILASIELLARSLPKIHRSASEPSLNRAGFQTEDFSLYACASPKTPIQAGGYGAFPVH
Chain of Serine/threonine-protein kinase B-raf (P15056 2-766 V600E limits assumed): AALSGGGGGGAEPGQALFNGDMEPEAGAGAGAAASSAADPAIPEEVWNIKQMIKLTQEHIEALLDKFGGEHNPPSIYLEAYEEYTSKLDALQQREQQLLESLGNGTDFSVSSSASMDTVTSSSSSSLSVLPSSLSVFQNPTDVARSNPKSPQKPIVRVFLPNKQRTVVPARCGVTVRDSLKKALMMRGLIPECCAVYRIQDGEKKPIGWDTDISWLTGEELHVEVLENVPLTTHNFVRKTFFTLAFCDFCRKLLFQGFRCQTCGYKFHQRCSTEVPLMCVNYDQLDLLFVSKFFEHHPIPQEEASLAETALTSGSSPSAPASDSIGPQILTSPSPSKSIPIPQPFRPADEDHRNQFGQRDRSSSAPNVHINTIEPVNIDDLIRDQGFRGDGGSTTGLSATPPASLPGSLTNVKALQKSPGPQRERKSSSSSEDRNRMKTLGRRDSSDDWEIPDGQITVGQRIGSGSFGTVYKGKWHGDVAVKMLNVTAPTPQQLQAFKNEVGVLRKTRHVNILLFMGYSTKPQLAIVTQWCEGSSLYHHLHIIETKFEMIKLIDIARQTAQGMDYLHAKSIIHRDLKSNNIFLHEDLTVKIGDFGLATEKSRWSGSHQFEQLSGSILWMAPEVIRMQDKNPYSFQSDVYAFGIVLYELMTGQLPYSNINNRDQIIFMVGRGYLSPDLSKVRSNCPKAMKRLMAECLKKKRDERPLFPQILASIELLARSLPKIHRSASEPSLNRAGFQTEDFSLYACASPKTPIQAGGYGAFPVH

As for `CCCS(=O)(=O)Nc1ccc(F)c(C(=O)c2c[nH]c3ncc(-c4ccc(N)cc4)cc23)c1F`, the IC50 in series [1] amounted to 15 nM; in series [2], 12 nM; in [3] it was 620 nM; in [4], 27 nM.
In the case of `CCCS(=O)(=O)Nc1ccc(F)c(C(=O)c2c[nH]c3ncc(-c4ccc(NC(=O)COCCOCCNC(=O)CCCCC[N+]5=C(/C=C/C=C/C=C6\N(C)c7ccccc7C6(C)C)C(C)(C)c6ccccc65)cc4)cc23)c1F.O=C([O-])C(F)(F)F`, the Kd in series [5] stood at 13 nM. In addition, the IC50 turned out to be 570 nM in series [1], 630 nM in series [2], 2500 nM in series [3] and 340 nM in [4]. Further, the Stability result is “Stable” in series [6] and “Unstable” in [9]. The Drug uptake entry in [7] is on record as “Not Active”; in series [8], “Active”. The Activity result in series [10] was “Dose-Dependent Effect”.
`CCCS(=O)(=O)Nc1ccc(F)c(C(=O)c2c[nH]c3ncc(-c4ccc(Cl)cc4)cc23)c1F` [VEMURAFENIB]: the IC50 in series [1] came out at 150 nM; in series [2] it was 84 nM; in series [3], 2940 nM; in [4], 49 nM.

Usually IC50 stands for the point on the concentration scale where inhibition reaches its midpoint. The Kd is the equilibrium constant for the complex coming apart. A lower Kd goes with tighter binding.
